According to ChEMBL document CHEMBL5120935, “Synthesis, Anti-Plasmodial Activities, and Mechanistic Insights of 4-Aminoquinoline-Triazolopyrimidine Hybrids” (ACS Med Chem Lett, 2022):

Experiments:
Plasmodium falciparum [1] = assay: Antiplasmodial activity against CQ-susceptible Plasmodium falciparum 3D7 infected in A+ human blood assessed as reduction in parasite growth measured after 72 hrs by HRP2 ELISA; format: functional, organism-based; conditions: 3D7, Blood
Procedure, shortened: (§1)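 IC50s against P. falciparum chloroquine-susceptible 3D7 and chloroquine-resistant W2 strains, each tested separately. Values are the mean and standard deviation of 6 to 9 independent experiments.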

Plasmodium falciparum [2] = assay: Antiplasmodial activity against CQ-resistance Plasmodium falciparum W2 infected in A+ human blood assessed as reduction in parasite growth measured after 72 hrs by HRP2 ELISA; format: functional, organism-based; procedure, shortened: as §1
[3] = Resistance index, ratio of IC50 for antiplasmodial activity against CQ-resistance Plasmodium falciparum W2 infected in A+ human blood to IC50 for antiplasmodial activity against CQ-susceptible Plasmodium falciparum 3D7 infected in A+ human blood; format: functional
Procedure, shortened: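 Resistance index calculated as IC50 against W2 divided by IC50 against 3D7, using the in vitro antiplasmodial IC50s measured for each strain.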

[4] = Cytotoxicity against African green monkey Vero cells; format: toxicity, cell-based; conditions: African green monkey (Chlorocebus sabaeus)
[5] = Selectivity index, ratio of IC50 for cytotoxicity against African green monkey Vero cells to IC50 for antiplasmodial activity against CQ-susceptible Plasmodium falciparum 3D7 infected in A+ human blood assessed as reduction in parasite growth measured after 72 hrs by HRP2 ELISA; format: toxicity, cell-based; conditions: read-out: Selectivity Index
Procedure, shortened: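 Selectivity index calculated as the IC50 for cytotoxicity on Vero cells divided by the antiplasmodial IC50 against the 3D7 strain.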

[6] = Selectivity index, ratio of IC50 for cytotoxicity against African green monkey Vero cells to IC50 for antiplasmodial activity against CQ-resistance Plasmodium falciparum W2 infected in A+ human blood assessed as reduction in parasite growth measured after 72 hrs by HRP2 ELISA; format: toxicity, cell-based; conditions: read-out: Selectivity Index
Procedure, shortened: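 Selectivity index calculated as the IC50 for cytotoxicity on Vero cells divided by the antiplasmodial IC50 against the W2 strain.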

Row | Compound | IC50 (Plasmodium falciparum [1]) | IC50 (Plasmodium falciparum [2]) | Ratio IC50 [3] | IC50 [4] | selectivity ratio at 72 h [5] | selectivity ratio at 72 h [6]
1 | Cc1cc(NCCNc2ccnc3cc(Cl)ccc23)n2ncnc2n1 | 9 µM | 10.8 µM | 1.2 |  |  | 
2 | Cc1cc(NCCCCCCNc2cc(C)nc3ncnn23)n2ncnc2n1 | 11.6 µM | 11.3 µM | 0.97 |  |  | 
3 | Cc1cc(NCCNc2cc(C)nc3ncnn23)n2ncnc2n1 | 52.2 µM | 53.8 µM | 1.03 |  |  | 
4 | Cc1cc(NCCCNc2cc(C)nc3ncnn23)n2ncnc2n1 | 47.3 µM | 49.1 µM | 1.03 |  |  | 
5 | Cc1cc(NCCCCNc2ccnc3cc(Cl)ccc23)n2ncnc2n1 | 0.27 µM | 0.42 µM | 1.56 | 250 µM | 927 | 596
6 | Cc1cc(N2CCN(c3ccnc4cc(Cl)ccc34)CC2)n2ncnc2n1 | 12.6 µM | 12.9 µM | 1.02 |  |  | 
7 | Cc1cc(NCCCCNc2cc(C)nc3ncnn23)n2ncnc2n1 | 12.5 µM | 11.8 µM | 0.94 |  |  | 
8 | Cc1cc(NCCCCCCCCNc2cc(C)nc3ncnn23)n2ncnc2n1 | 45.8 µM | 49.4 µM | 1.08 |  |  | 
9 | Cc1cc(NCCCNc2ccnc3cc(Cl)ccc23)n2ncnc2n1 | 0.62 µM | 0.49 µM | 0.79 | 181 µM | 291 | 369
10 | Cc1cc(NCCCCCCCCNc2ccnc3cc(Cl)ccc23)n2ncnc2n1 | 0.17 µM | 0.2 µM | 1.18 | 351 µM | 2060 | 1750
11 | Cc1cc(NCCCCCCNc2ccnc3cc(Cl)ccc23)n2ncnc2n1 | 0.3 µM | 0.28 µM | 0.93 | 311 µM | 1040 | 1110
